Experimental data collected from several papers.
Protocols differ between the studies behind these lines.
Target: Serine/threonine-protein kinase 32C (STK32C, Homo sapiens, UniProt Q86UX6)

Structure (SMILES)	read-out	technique	tested at	remaining binding [%]
O=C(NCCCN1CCOCC1)c1ccc(Nc2ncc(Cl)c(-c3ccc(Cl)s3)n2)cc1	binding	competition with immobilised ligand	1 µM	100
CO[C@H]1CC[C@H](CNc2ccc(S(=O)(=O)NC(=O)c3ccc(N4CCN(CC5=C(c6ccc(Cl)cc6)CC(C)(C)CC5)CC4)cc3Oc3cnc4[nH]ccc4c3)cc2[N+](=O)[O-])CC1	cell-free assay	competition with immobilised ligand	1 µM	54
C=CC(=O)N1CCC(C(=O)NCC(=O)N2CCN(c3nc(-c4cnc(N)nc4C(F)F)nc(N4CCOCC4)n3)CC2)CC1	binding	competition with immobilised ligand	1 µM	99
COc1ccnn2ncc(-c3ccnc(N(C)C)n3)c12	binding		1 µM	80
O=C(NCCCN1CCOCC1)c1ccc(Nc2nccc(-c3cc4ccccc4s3)n2)cc1	binding	competition with immobilised ligand	1 µM	92
C[C@H]1CCN(c2nccc(-c3cnn4ncccc34)n2)C1	binding		1 µM	100
O=C(Nc1c[nH]nc1C(=O)NC1CCNCC1)c1cc(F)cc(F)c1	binding	competition with immobilised ligand	1 µM	97
O=C(Nc1cnc(Oc2ccc(F)cc2)nc1)N1CCc2ncccc2[C@@H]1c1ccc(F)cc1	cell-free assay	competition with immobilised ligand	1 µM	96
CN(C)c1nccc(-c2cnc3ncccn23)n1	binding		1 µM	100
CC1=C(C#N)C(c2ccc3c(c2)c(NC(=O)c2ccccc2C)nn3C)C(C#N)=C(C)N1	cell-free assay	competition with immobilised ligand	1 µM	79
CC(C)(C)c1ccc(-c2nc(CBr)nn2-c2cccc(O)c2)cc1	cell-free assay	competition with immobilised ligand	10 µM	54
COc1cnc(Nc2cccc(S(N)(=O)=O)c2)nc1N1CCN(c2ccccc2)CC1	binding	competition with immobilised ligand	1 µM	100
c1cncc(-c2cccc(Nc3nccc(NC4CCCCC4)n3)c2)c1	binding	competition with immobilised ligand	10 µM	55
CCOC(=O)c1cc2cc(-c3cc(C(=O)NCc4ccc(C(=O)O)cc4)nn3C)ccc2[nH]1	cell-free assay	competition with immobilised ligand	0.1 µM	100
CCN1CCN(Cc2ccc(C(=O)Nc3ccc(C)c(Oc4ccc5c(c4)CC(=O)N5)c3)cc2C(F)(F)F)CC1	binding	competition with immobilised ligand	1 µM	100
Cc1cnn2ncc(-c3ccnc(N(C)C)n3)c2c1	binding		1 µM	100
CN1CCN(c2cnc3c(C4CCN(C(=O)c5ccc(OC(F)(F)F)cc5N)CC4)ncnc3c2)CC1	cell-free assay	competition with immobilised ligand	1 µM	100
